{
  "source": "ChEMBL document CHEMBL3112420",
  "about": "“Discovery of 8-cyclopentyl-2-[4-(4-methyl-piperazin-1-yl)-phenylamino]-7-oxo-7,8-dihydro-pyrido[2,3-d]pyrimidine-6-carbonitrile (7x) as a potent inhibitor of cyclin-dependent kinase 4 (CDK4) and AMPK-related kinase 5 (ARK5)” (J Med Chem, 2014)",
  "key": {"MDA-MB-231 [1]": {"system": "MDA-MB-231", "assay": "Antitumor activity against ip dosed human MDA-MB-231 cells xenografted in NCR nude mouse assessed as inhibition of tumor growth administered as […] on alternative days measured every 2 days up to 21 days", "assay_type": "functional, organism-based", "summary_of_the_method": "(§1)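 MDA-MB-231 cells orthotopically implanted into mammary fat pads of 6–8 week old female nude mice (n=11 per group). Dosing began when average tumour volume reached 100 mm3. Lactate salt in PBS or vehicle was given intraperitoneally every other day (Q2D). Tumour volumes and body weights were recorded every 2 days over 21 days; mean ± SEM.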"}, "COLO 205": {"system": "COLO 205", "assay": "Cytotoxicity against human COLO205 cells after 96 hrs by Cell-Titer Blue assay", "assay_type": "functional", "details": "COLO 205, 96 h"}, "[2]": {"target": "Macrophage colony-stimulating factor 1 receptor (Homo sapiens, UniProt P07333)", "sequence (P07333 whole entry)": "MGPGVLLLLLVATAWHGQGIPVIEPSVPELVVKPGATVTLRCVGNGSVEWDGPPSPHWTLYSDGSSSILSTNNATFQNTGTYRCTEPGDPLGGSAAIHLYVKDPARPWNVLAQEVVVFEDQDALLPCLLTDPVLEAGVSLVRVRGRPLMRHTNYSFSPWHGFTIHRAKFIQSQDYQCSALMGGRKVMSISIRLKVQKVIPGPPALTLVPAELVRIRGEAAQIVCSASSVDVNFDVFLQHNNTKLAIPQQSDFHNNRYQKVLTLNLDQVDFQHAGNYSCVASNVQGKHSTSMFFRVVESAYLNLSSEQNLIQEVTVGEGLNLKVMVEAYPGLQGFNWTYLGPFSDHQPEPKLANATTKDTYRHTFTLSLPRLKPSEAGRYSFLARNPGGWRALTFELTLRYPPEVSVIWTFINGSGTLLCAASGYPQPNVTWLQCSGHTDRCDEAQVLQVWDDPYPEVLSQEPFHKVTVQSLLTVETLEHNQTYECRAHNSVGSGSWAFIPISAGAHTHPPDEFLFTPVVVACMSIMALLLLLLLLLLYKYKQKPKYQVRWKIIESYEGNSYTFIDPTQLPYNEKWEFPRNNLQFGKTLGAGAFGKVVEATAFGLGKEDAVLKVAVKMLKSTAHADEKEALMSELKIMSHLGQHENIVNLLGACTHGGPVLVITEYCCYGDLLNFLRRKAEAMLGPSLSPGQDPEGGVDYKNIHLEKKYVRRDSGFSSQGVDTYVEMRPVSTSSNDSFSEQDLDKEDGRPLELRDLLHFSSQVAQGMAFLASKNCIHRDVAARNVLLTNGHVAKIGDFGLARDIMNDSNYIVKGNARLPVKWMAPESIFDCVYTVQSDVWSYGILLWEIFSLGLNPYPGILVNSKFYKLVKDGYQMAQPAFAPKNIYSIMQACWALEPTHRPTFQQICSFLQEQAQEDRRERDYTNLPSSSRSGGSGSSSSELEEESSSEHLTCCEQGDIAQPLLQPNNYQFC", "assay": "Inhibition of FMS (unknown origin)"}, "MDA-MB-157": {"system": "MDA-MB-157", "assay": "Cytotoxicity against human MDA-MB-157 cells after 96 hrs by Cell-Titer Blue assay", "assay_type": "functional", "details": "MDA-MB-157, 96 h"}, "[3]": {"target": "Fibroblast growth factor receptor 1 (Homo sapiens, UniProt P11362)", "sequence (P11362 whole entry)": "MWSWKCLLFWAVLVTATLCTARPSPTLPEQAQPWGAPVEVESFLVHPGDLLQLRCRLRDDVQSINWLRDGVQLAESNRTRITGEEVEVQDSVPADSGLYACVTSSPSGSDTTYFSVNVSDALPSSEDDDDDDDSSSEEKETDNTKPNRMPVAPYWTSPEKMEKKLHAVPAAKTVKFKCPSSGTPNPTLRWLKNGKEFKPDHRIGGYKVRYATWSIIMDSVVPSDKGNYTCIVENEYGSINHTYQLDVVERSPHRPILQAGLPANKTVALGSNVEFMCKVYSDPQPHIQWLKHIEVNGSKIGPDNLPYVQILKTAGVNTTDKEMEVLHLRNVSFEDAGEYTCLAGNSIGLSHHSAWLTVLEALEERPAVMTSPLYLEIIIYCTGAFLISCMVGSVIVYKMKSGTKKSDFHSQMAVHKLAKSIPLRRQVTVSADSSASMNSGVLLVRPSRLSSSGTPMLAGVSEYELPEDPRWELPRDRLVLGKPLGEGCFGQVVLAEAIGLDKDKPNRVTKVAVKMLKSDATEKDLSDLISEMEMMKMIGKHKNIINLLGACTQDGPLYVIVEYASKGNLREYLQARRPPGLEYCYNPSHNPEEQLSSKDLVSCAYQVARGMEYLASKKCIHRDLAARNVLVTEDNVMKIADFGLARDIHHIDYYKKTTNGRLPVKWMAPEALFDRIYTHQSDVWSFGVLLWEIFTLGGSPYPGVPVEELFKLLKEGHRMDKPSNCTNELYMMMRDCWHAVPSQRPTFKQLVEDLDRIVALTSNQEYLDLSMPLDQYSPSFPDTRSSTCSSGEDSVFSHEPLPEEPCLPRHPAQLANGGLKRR", "assay": "Inhibition of FGFR1 (unknown origin)"}, "[4]": {"assay": "Toxicity in CD-1 mouse […] assessed as survival rate at 200 mg/kg, ip administered for 5 days measured after 10 days", "assay_type": "organism-based", "design": "dose 200 mg/kg, route intraperitoneal", "details": "in vivo", "summary_of_the_method": "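Female CD-1 mice (n=3) were given 200 mg/kg ip on 5 consecutive days. They were then monitored for signs of toxicity, with survival followed beyond 10 days after injection. This came after an initial single-dose test at 100 or 200 mg/kg ip with 7-day monitoring.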"}, "[5]": {"assay": "Cytotoxicity against human Capan1 cells after 96 hrs by Cell-Titer Blue assay", "assay_type": "functional", "details": "CAPAN-1, 96 h"}, "[6]": {"target": "Cyclin-dependent kinase 4/cyclin D1 (Homo sapiens) (UniProt P11802+P24385)", "assay": "Inhibition of recombinant CDK4/cyclinD1 in human MDA-MB-231 cells assessed as inhibition of retinoblastoma phosphorylation at Ser780 at 0.5 to 5 uM after 24 hrs by Western blotting analysis", "assay_type": "cell-based", "summary_of_the_method": "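Breast carcinoma cells were given increasing concentrations for 24 h. Total lysates (100 μg, 10% SDS-PAGE) were immunoblotted with antibodies against Ser780-phosphorylated and non-phosphorylated RB. Bands were read on an infrared scanning system.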"}, "[7]": {"assay": "Cytotoxicity against human GRANTA-519 cells after 96 hrs by Cell-Titer Blue assay", "assay_type": "functional", "details": "Granta-519, 96 h"}, "NCI-H417": {"system": "NCI-H417", "assay": "Cytotoxicity against human NCI-N417 cells after 96 hrs by Cell-Titer Blue assay", "assay_type": "functional", "details": "NCI-H417, 96 h"}, "MDA-MB-231 [8]": {"system": "MDA-MB-231", "assay": "Antitumor activity against human MDA-MB-231 cells xenografted in NCR nude mouse assessed as decrease in tumor weight at 50 mg/kg, ip […] administered on alternative days measured every 2 days up to 21 days", "assay_type": "functional, organism-based", "design": "dose 50 mg/kg", "summary_of_the_method": "as §1"}},
  "note": "Active and inactive are the calls of the source. No cut-off for these calls is given here.",
  "data": [
    {"smiles": "CN1CCN(c2ccc(Nc3ncc4cc(C#N)c(=O)n(C5CCCC5)c4n3)cc2)CC1", "note": "[NARAZACICLIB]", "values": [
      {"measurement": "inhibition", "setting": "MDA-MB-231 [1]", "result": "Dose-dependent effect"},
      {"measurement": "GI50", "setting": "COLO 205", "result": 100, "unit": "nM"},
      {"measurement": "IC50", "setting": "[2]", "result": 10, "unit": "nM"},
      {"measurement": "GI50", "setting": "MDA-MB-157", "result": 1000, "unit": "nM"},
      {"measurement": "IC50", "setting": "[3]", "result": 26, "unit": "nM"},
      {"measurement": "survival at 240 h", "setting": "[4]", "result": 100, "unit": "%"},
      {"measurement": "GI50", "setting": "[5]", "result": 500, "unit": "nM"},
      {"measurement": "inhibition", "setting": "[6]", "result": "Active"},
      {"measurement": "GI50", "setting": "[7]", "result": 25, "unit": "nM"},
      {"measurement": "GI50", "setting": "NCI-H417", "result": 250, "unit": "nM"},
      {"measurement": "Activity", "setting": "MDA-MB-231 [8]", "result": "Active"}
    ]}
  ]
}
